Results: article PMC3510669 (Journal of immunology (Baltimore, Md. : 1950), 2010)

Tested on: naïve CD4^+ T cells
Assay: pMHCII tetramer-based cell enrichment of spleen and lymph node cells
Parameters: species or system mouse
Settings: B6 mice; for fold smaller than the 2W:I-A^b-specific naïve population: spleen and lymph nodes (3K: spleen and lymph nodes or thymus), Fig. 3B, C, 4D; for size of naïve CD4+ T cell population specific for peptide:I-A^b: spleen and lymph nodes, mean, Fig. 4D, 6D
Method in brief: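 Spleen and lymph node cells from individual naïve B6 mice were enriched with peptide:I-A^b tetramers. Tetramer-binding CD4⁺ T cells were counted as total cells per mouse, and group means were taken across individual mice.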

Sequence | fold smaller than the 2W:I-A^b-specific naïve population [fold] | size of naïve CD4+ T cell population specific for peptide:I-A^b [cells]
EAGGALANGAVDSA [2G] | 6 | 62 ± 13
EARGALANWAVDSA [1R] | 3 | 108 ± 36
EAGGALANWAVDSA [1G] | 3 | 127 ± 39
